DAT uptake mod: changed human dopamine transporter uptake under cocaine IC80; 110,000 compounds, 1.3% hits; Q01959; B-score at 10 µM; LLC-PK1 hDAT cells, [14C]-dopamine uptake with cocaine IC80; actives deviate in either direction;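 active = Z score or B-score, a plate-position-corrected score, falls beyond the plate's 99.7% confidence bounds, in either direction; inactive = both scores lie inside the 99.7% bounds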;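 also: scored against the spread of the other compound wells on the same plate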
Plk1 PBD FP: Plk1 (human) PBD binding inhibition | 97,000 compounds, 0.13% hits | P53350 | Plk1 PBD phosphopeptide binding, fluorescence polarization | inhibition, %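 (tested at about 20 µM)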; in the data active = inhibition above about 34%, passing the limit was not always enough
Rev-RRE block: disrupts HIV-1 Rev binding to RRE RNA; 97,000 compounds, 0.79% hits; Rev peptide-RRE RNA binding, FRET; inhibition, % at 8 µM; P05866;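 active = inhibition above the screen-wide mean plus 3 SD, cut at about 35% in these data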;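 also: 0% = median DMSO wells and 100% = median Neomycin B control wells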
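Test system: Cy5-tagged RRE RNA duplex with fluorescein-tagged Rev peptide | Read-out: % inhibition of FRET ratio versus controls | Probe or stimulus: Labelled Rev peptide | Incubation: 5 min RNA-compound premix plus 15 min binding step, 25 °C | Technique: FRET fluorescence readout | Benchmarks: DMSO low control, neomycin B high control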
FAK inh: FAK (human) kinase inhibition | Q05397 | biochemical FAK kinase activity assay | inhibition, %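 (tested at 7 µM)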 | 97,000 compounds, 0.84% hits | AID 727; in the data active = inhibition above about 19%;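 also: 0% = DMSO and 100% = reference compound high control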
EphB4 antag: EphB4-ephrin-B2 interaction antagonism; P54760; EphB4 LBD / TNYL-RAW-Alexa532 peptide, fluorescence polarization; inhibition, % at 7 µM; 97,000 compounds, 0.15% hits; AID 720;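 active = inhibition above the screen-wide mean inhibition plus 3 SD, cut at about 15% in these data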;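 also: 0% = DMSO wells and 100% = excess unlabeled TNYL-RAW peptide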
Target sequence (P54760 whole entry, looked up, the tested form may be a part): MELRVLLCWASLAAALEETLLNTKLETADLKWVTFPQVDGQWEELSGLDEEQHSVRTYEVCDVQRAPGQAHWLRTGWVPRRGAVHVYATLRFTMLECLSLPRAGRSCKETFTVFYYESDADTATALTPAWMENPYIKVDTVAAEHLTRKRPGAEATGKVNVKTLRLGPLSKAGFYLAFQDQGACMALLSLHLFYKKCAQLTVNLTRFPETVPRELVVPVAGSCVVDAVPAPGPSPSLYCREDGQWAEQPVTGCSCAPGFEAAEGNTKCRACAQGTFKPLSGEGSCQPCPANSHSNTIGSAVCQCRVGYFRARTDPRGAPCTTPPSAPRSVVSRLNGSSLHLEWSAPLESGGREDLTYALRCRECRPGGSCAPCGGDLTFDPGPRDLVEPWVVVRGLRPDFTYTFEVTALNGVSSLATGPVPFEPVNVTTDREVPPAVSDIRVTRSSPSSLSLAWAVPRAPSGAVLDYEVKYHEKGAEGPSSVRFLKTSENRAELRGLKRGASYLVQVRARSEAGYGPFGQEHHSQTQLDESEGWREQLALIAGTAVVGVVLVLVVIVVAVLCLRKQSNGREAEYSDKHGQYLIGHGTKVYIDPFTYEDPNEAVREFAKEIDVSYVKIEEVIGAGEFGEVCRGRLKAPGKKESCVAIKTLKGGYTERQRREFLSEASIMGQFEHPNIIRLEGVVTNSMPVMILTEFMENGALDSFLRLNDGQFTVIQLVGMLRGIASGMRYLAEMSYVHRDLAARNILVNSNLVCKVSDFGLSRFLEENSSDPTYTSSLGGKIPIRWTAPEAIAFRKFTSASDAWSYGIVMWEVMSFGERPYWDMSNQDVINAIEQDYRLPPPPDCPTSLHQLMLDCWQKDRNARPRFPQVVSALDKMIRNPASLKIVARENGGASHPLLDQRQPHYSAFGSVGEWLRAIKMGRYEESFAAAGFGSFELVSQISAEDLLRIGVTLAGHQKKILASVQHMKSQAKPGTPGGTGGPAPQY
PLK1 kinase inh: PLK1 (human) kinase inhibition; P53350; recombinant PLK1 kinase, TR-FRET peptide phosphorylation; inhibition, % at 10 µM; 97,000 compounds, 0.53% hits; AID 619;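 active = inhibition of 50% or more in the single-concentration screen; inactive = inhibition below 50%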;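 also: 0% = DMSO max control and 100% = H-89 dihydrochloride min control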
The depositor's hits bear a star. An excerpt weighted towards active compounds, which were near 3.2% of everything screened.

Screening CCCn1c(N2CCN(CC(=O)c3c(C)n(C)c4ccccc34)CC2)nc2c1c(=O)[nH]c(=O)n2C returned DAT uptake mod 2.8*, Plk1 PBD FP 0, Rev-RRE block -5, FAK inh 6, EphB4 antag 0 and PLK1 kinase inh -2.
For COC(=O)C1=C(C)OC(N)=C(C#N)C1c1ccccc1F (stereo unspecified) the results were DAT uptake mod -0.69, Plk1 PBD FP 2, Rev-RRE block 3, FAK inh 1, EphB4 antag -1 and PLK1 kinase inh -6.
`Cc1nc(SCC(=O)Nc2cc(C)on2)c2c(=O)n(C)c(=O)n(C)c2n1` gave DAT uptake mod -0.71, Plk1 PBD FP -15, Rev-RRE block 10, FAK inh 2, EphB4 antag 3 and PLK1 kinase inh -8.
Screening Cn1c(NC(=O)c2ccccc2Br)cc(=O)n(C)c1=O returned DAT uptake mod -0.77.
For COC(=O)c1ccccc1NC(=O)CSCC(=O)Nc1ccccc1 the results were DAT uptake mod 0.23, Plk1 PBD FP 3, Rev-RRE block -3, FAK inh -3, EphB4 antag -11 and PLK1 kinase inh -7.
COc1ccccc1NC(=O)CN1CCN(CC(=O)Nc2ccc3c(c2)OCCO3)CC1 was read as DAT uptake mod 3.1*, Plk1 PBD FP 21, Rev-RRE block 13, FAK inh 2, EphB4 antag 1 and PLK1 kinase inh -15.
Screening CCOc1cc(-c2cc(-c3ccc(C)cc3)nc(N)c2C#N)ccc1O returned DAT uptake mod 1.3, Plk1 PBD FP -31, Rev-RRE block 39*, FAK inh 1, EphB4 antag 2 and PLK1 kinase inh -4.
`Cc1ccc(-n2c(SCc3ccc(C#N)cc3)nnc2-c2ccccn2)cc1` gave DAT uptake mod -7.7*, Plk1 PBD FP -11, Rev-RRE block 5, FAK inh 0, EphB4 antag 4 and PLK1 kinase inh 0.
COc1cc(C2C3C(=O)N(c4ccccc4)C(=O)C3ON2c2ccccc2)cc(OC)c1OC (stereo unspecified) was read as DAT uptake mod 0.43, Plk1 PBD FP -17, Rev-RRE block 7, FAK inh -3, EphB4 antag 3 and PLK1 kinase inh -14.
Screening CCOC(=O)C1C(=O)C=C(c2ccc(Br)cc2)CC1c1ccco1 (stereo unspecified) returned DAT uptake mod 0.063, Plk1 PBD FP 9, Rev-RRE block 5, FAK inh 1, EphB4 antag -4 and PLK1 kinase inh 1.
For Cc1cccc(C)c1NC(=O)C(c1ccc(Cl)cc1Cl)N1CCCCC1 (stereo unspecified) the results were DAT uptake mod -0.39, Plk1 PBD FP -15, Rev-RRE block 12, FAK inh -6, EphB4 antag -1 and PLK1 kinase inh -10.
For CC(=O)c1cccc(NC(=O)Nc2c(C)nn(C)c2C)c1 the results were DAT uptake mod 2.1*, Plk1 PBD FP -1, Rev-RRE block 2, FAK inh 0, EphB4 antag -9 and PLK1 kinase inh -9.
For Cc1ccc2nsnc2c1S(=O)(=O)N1CCN(Cc2ccc3c(c2)OCO3)CC1 the results were DAT uptake mod 5.4*, Plk1 PBD FP 21, Rev-RRE block 7, FAK inh 2, EphB4 antag -1 and PLK1 kinase inh -11.
Screening O=C(/C=C/c1cccc([N+](=O)[O-])c1)NCCN1CCOCC1 returned DAT uptake mod -0.99, Plk1 PBD FP -5, Rev-RRE block 4, FAK inh 8, EphB4 antag 17* and PLK1 kinase inh -9.
Screening CC1CCN(C(=O)Cn2c(SCC(=O)Nc3nccs3)nc3ccccc32)CC1 returned DAT uptake mod -0.88, Plk1 PBD FP 25, Rev-RRE block 3, FAK inh 2, EphB4 antag -2 and PLK1 kinase inh 61*.
`CCCc1cc(=O)[nH]c(SCC)n1` gave DAT uptake mod 1.1, Plk1 PBD FP -1, Rev-RRE block 4, FAK inh -9, EphB4 antag -2 and PLK1 kinase inh -4.
`CCOC(=O)C(=CNc1ccccc1C)C(=O)OCC` gave DAT uptake mod 0.8, Plk1 PBD FP 8, Rev-RRE block 6, FAK inh 2, EphB4 antag 2 and PLK1 kinase inh -8.
`COc1cccc(-c2nnc(SCC(=O)Nc3cc(C)on3)n2C)c1` gave DAT uptake mod 0.58, Plk1 PBD FP -5, Rev-RRE block 3, FAK inh 0, EphB4 antag -1 and PLK1 kinase inh -5.
For CN1CCN(c2cc(=O)n(C3CCCCC3)c(=O)[nH]2)CC1 the results were DAT uptake mod -0.17, Plk1 PBD FP 4, Rev-RRE block 8, FAK inh -1, EphB4 antag 5 and PLK1 kinase inh 65*.
Screening COc1ccc(-n2c(O)c(Cc3ccccc3)c(=O)n3nc(-c4ccccc4)c(=O)cc23)cc1 returned DAT uptake mod 0.2, Plk1 PBD FP 14, Rev-RRE block -2, FAK inh -1, EphB4 antag -5 and PLK1 kinase inh -7.
`C=CCN1C(=O)C(Cc2ccc(OC)cc2)S/C1=N/N=C/c1ccco1` (stereo unspecified) gave DAT uptake mod -0.29, Plk1 PBD FP -12, Rev-RRE block -4, FAK inh -1, EphB4 antag -11 and PLK1 kinase inh -5.
For CN1C(C(=O)NCC2CC2)CC2Cn3c(nc4cc(Cl)c(Cl)cc43)C21 (stereo unspecified) the results were DAT uptake mod -0.61.
`COCCN1Cc2cccc(C(=O)Nc3cc(C)cc(C)c3)c2C1=O` gave DAT uptake mod 1.8*, Plk1 PBD FP -23, Rev-RRE block -4, FAK inh -2, EphB4 antag 7 and PLK1 kinase inh -7.
Screening O=C(NCCc1csc(-c2ccc(C(F)(F)F)cc2)n1)c1cccs1 returned DAT uptake mod 2.1*, Plk1 PBD FP -5, Rev-RRE block 10, FAK inh -1, EphB4 antag -4 and PLK1 kinase inh -32.
Cc1cc(C)c2c(N)c(C(=O)Nc3nccs3)sc2n1 was read as DAT uptake mod -0.77, Plk1 PBD FP 8, Rev-RRE block -1, FAK inh 2, EphB4 antag 5 and PLK1 kinase inh -15.
COc1ccccc1-c1cc(-c2ccccc2)nc(SC(C(N)=O)c2ccccc2)c1C#N (stereo unspecified) was read as DAT uptake mod -0.59, Plk1 PBD FP 26, Rev-RRE block 14, FAK inh -12, EphB4 antag -1 and PLK1 kinase inh -14.
Screening Cc1ccc(NC(=O)NCCN2C(=O)C3C4C=CC(C4)C3C2=O)cc1 (stereo unspecified) returned DAT uptake mod 0.057, Plk1 PBD FP 37, Rev-RRE block 3, FAK inh 2, EphB4 antag -5 and PLK1 kinase inh 62*.
Screening C=C1CCN([C@H](C(=O)NCc2ccc(OC)cc2)C(C)C)S(=O)(=O)c2ccccc21 returned DAT uptake mod -0.0056.

Source: PubChem (several laboratories)
